Format in all cases: functional
For experiment [1], the system named is Mycobacterium tuberculosis. Put plainly: Antimycobacterial activity against rifampicin-resistant Mycobacterium tuberculosis isolate P90 after 7 days by microplate alamar blue assay. To be noted: isolate P90, 168 h. Summed up: (§1)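 Each well held a 1/100 culture dilution plus 10-point two-fold DMSO dilutions (top 100 µg/mL, final DMSO 2%). INH and RIF were the positive controls. After 7 days at 37 °C, Tween 80 and alamarBlue were added for 16–24 h. MIC was the lowest concentration preventing the blue-to-pink change.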
(Alamar Blue is a resazurin reagent that responds to reducing activity.)

For experiment [2], the system named is Mycobacterium tuberculosis. Put plainly: Antimycobacterial activity against rifampicin-resistant Mycobacterium tuberculosis isolate P103 after 7 days by microplate alamar blue assay. To be noted: isolate P103, 168 h. Put shortly:
as §1

In experiment [3] the test system is Mycobacterium tuberculosis. Put plainly: Antimycobacterial activity against rifampicin-resistant Mycobacterium tuberculosis isolate R7 after 7 days by microplate alamar blue assay. As to conditions: isolate R7, 168 h. Summed up: as §1
The subject of experiment [4] is Mycobacterium tuberculosis. Put plainly: Antimycobacterial activity against rifampicin/isoniazid/pyrazinamide-resistant Mycobacterium tuberculosis isolate P71 after 7 days by microplate alamar blue assay. To be noted: isolate P71, 168 h. Summed up: as §1
For experiment [5], the system named is Mycobacterium tuberculosis. Put plainly: Antimycobacterial activity against rifampicin-resistant Mycobacterium tuberculosis isolate P91 after 7 days by microplate alamar blue assay. To be noted: isolate P91, 168 h. Put shortly: as §1
Experiment [6] has as its system Mycobacterium tuberculosis. Put plainly: Antimycobacterial activity against rifampicin-resistant Mycobacterium tuberculosis isolate P98 after 7 days by microplate alamar blue assay. As to conditions: isolate P98, 168 h. Summed up: as §1

Converted amounts (≈) assume the structure as drawn.

As a reminder, the MIC is the smallest concentration in the dilution series that meets the test's criterion for growth inhibition. A higher MIC goes with a less susceptible organism. In the case of `O=C(Nc1cc(O)cc(Cc2ccccc2)c1)C1CCCCC1`, the MIC was above 100 µg/mL in experiment [1]; 0.39 µg/mL (≈ 1.26 µM) in experiment [2]; 3.12 µg/mL (≈ 10.1 µM) in experiment [3]; above 100 µg/mL in experiment [4]; 0.39 µg/mL (≈ 1.26 µM) in experiment [5]; above 100 µg/mL in experiment [6].

For the compound `O=C(Nc1cc(O)cc(Cc2ccccc2)c1)c1ccccc1`, the MIC in experiment [1] is above 100 µg/mL; in experiment [2], 0.39 µg/mL (≈ 1.29 µM); in experiment [3], 0.78 µg/mL (≈ 2.57 µM); in experiment [4] it was above 100 µg/mL; in experiment [5], 0.39 µg/mL (≈ 1.29 µM); in experiment [6] it was above 100 µg/mL.

These data come from ChEMBL document CHEMBL4257537, “Design, synthesis, and biological evaluation of m-amidophenol derivatives as a new class of antitubercular agents” (Medchemcomm, 2018).
